Measurements: ChEMBL document CHEMBL1157014, “Synthesis, characterization and biological evaluation of some thiourea derivatives bearing benzothiazole moiety as potential antimicrobial and anticancer agents” (Eur J Med Chem, 2010)
≈ marks a conversion by molar mass, not a printed value.

How the values were obtained:
Candida tropicalis = assay: Antifungal activity against Candida tropicalis ATCC 20336 after 48 hrs by browth microdilution assay; format: functional
In short: (§1)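 Yeast colonies suspended in 0.9% saline and adjusted to McFarland 0.5, then tested by CLSI broth microdilution. Compounds in DMSO, diluted with distilled water to 3.125–100 µg/ml, with DMSO as negative control and nystatin as reference. Incubation at 37 °C, read after 48 h. MIC is the lowest concentration with no visible growth.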

Staphylococcus aureus = assay: Antibacterial activity against Staphylococcus aureus ATCC 29213 after 24 hrs by browth microdilution assay; format: functional; details: ATCC 29213, 24 h
In short: (§2)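 Broth microdilution per CLSI. Colonies suspended in 0.9% saline and adjusted to McFarland 0.5. Compounds dissolved in DMSO, diluted with distilled water to 100, 50, 25, 12.5, 6.25 and 3.125 µg/ml, with DMSO as negative control. Gentamycin (Gram-negative) and amikacin (Gram-positive) served as reference drugs. Incubation at 37 °C for 24 h. MIC taken as the lowest concentration preventing visible growth.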

[1] = tested on: Staphylococcus aureus (ATCC 25923); assay: Antibacterial activity against Staphylococcus aureus ATCC 25923 after 24 hrs by browth microdilution assay; details: ATCC 25923, 24 h
Pichia kudriavzevii = assay: Antifungal activity against Candida krusei ATCC 6268 after 48 hrs by browth microdilution assay; format: functional; in short: as §1
[2] = tested on: Staphylococcus epidermidis; assay: Antibacterial activity against Staphylococcus epidermidis ATCC 12228 after 24 hrs by browth microdilution assay; format: functional; details: ATCC 12228, 24 h; in short: as §2
Pseudomonas aeruginosa = assay: Antibacterial activity against Pseudomonas aeruginosa ATCC 27853 after 24 hrs by browth microdilution assay; format: functional; in short: as §2
Proteus vulgaris = assay: Antibacterial activity against Proteus vulgaris ATCC 13315 after 24 hrs by browth microdilution assay; format: functional; in short: as §2
Candida albicans = assay: Antifungal activity against Candida albicans ATCC 90028 after 48 hrs by browth microdilution assay; format: functional; in short: as §1
Enterococcus faecalis = assay: Antibacterial activity against Enterococcus faecalis ATCC 29212 after 24 hrs by browth microdilution assay; format: functional; details: ATCC 29212, 24 h; in short: as §2
Nakaseomyces glabratus = assay: Antifungal activity against Candida glabrata ATCC 32554 after 48 hrs by browth microdilution assay; format: functional; in short: as §1
HeLa = assay: Cytotoxicity against human HeLa after 24 hrs by MTT assay; format: functional, cell-based
In short: (§3)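 Cells grown in MEM with 10% FBS and 1% glutamine at 5% CO2, seeded at 1.0×10^4 cells. Exposed to compounds at 1–100 µM in medium containing 0.1% DMSO for 24 h at 37 °C. MTT (1 mg/ml) added for 5 h at 37 °C, then DMSO added and absorbance read at 540 nm. Run in triplicate; IC50 determined.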

Enterobacter cloacae = assay: Antibacterial activity against Enterobacter cloacae ATCC 13047 after 24 hrs by browth microdilution assay; format: functional; in short: as §2
MCF7 [3] = assay: Cytotoxicity against human MCF7 after 24 hrs by MTT assay; format: functional, cell-based; details: MCF7, 24 h; in short: as §3
Escherichia coli = assay: microbe, parasite or virus in culture; details: ATCC 25922, 24 h
MCF7 [4] = assay: Cytotoxicity against human MCF7 after 48 hrs by MTT assay; format: functional, cell-based; details: MCF7, 48 h
In short: (§4)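 MCF-7 cells in MEM with 10% FBS at 5% CO2 were exposed to compounds (1–100 µM, 0.1% DMSO vehicle) for 48 or 72 h before MTT read-out. IC50 values came from the MTT assay.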

MCF7 [5] = assay: Cytotoxicity against human MCF7 after 72 hrs by MTT assay; format: functional, cell-based; details: MCF7, 72 h; in short: as §4

In the case of O=C(NC(=S)Nc1nc2cc([N+](=O)[O-])ccc2s1)N1CCOCC1, the MIC (Candida tropicalis; ATCC 20336, 48 h) is reported as 5 µg/mL (≈ 13.6 µM), the MIC (Staphylococcus aureus) is reported as 25 µg/mL (≈ 68 µM) and the MIC [1] is reported as 20 µg/mL (≈ 54.4 µM). The MIC (Pichia kudriavzevii; ATCC 6268, 48 h) was 20 µg/mL (≈ 54.4 µM), the MIC [2] was 10 µg/mL (≈ 27.2 µM) and the MIC (Pseudomonas aeruginosa; ATCC 27853, 24 h) was 25 µg/mL (≈ 68 µM). For the same compound, the MIC (Proteus vulgaris; ATCC 13315, 24 h) was 20 µg/mL (≈ 54.4 µM), the MIC (Candida albicans; ATCC 90028, 48 h) was 15 µg/mL (≈ 40.8 µM) and the MIC (Enterococcus faecalis) was 10 µg/mL (≈ 27.2 µM). The MIC (Nakaseomyces glabratus; ATCC 32554, 48 h) was 5 µg/mL (≈ 13.6 µM), the IC50 (HeLa) was 54.8 µM and the MIC (Enterobacter cloacae; ATCC 13047, 24 h) was 15 µg/mL (≈ 40.8 µM). The IC50 (MCF7 [3]) was 31 µM and the MIC (Escherichia coli) was 15 µg/mL (≈ 40.8 µM).
With O=C(NC(=S)Nc1nc2ccccc2s1)c1cccs1 the MIC (Candida tropicalis; ATCC 20336, 48 h) was 50 µg/mL (≈ 157 µM), the MIC (Staphylococcus aureus) was 50 µg/mL (≈ 157 µM) and the MIC [1] was 50 µg/mL (≈ 157 µM). The MIC (Pichia kudriavzevii; ATCC 6268, 48 h) was 25 µg/mL (≈ 78.3 µM), the MIC [2] was 50 µg/mL (≈ 157 µM) and the MIC (Pseudomonas aeruginosa; ATCC 27853, 24 h) was 50 µg/mL (≈ 157 µM). For the same compound, the MIC (Proteus vulgaris; ATCC 13315, 24 h) was 50 µg/mL (≈ 157 µM), the MIC (Candida albicans; ATCC 90028, 48 h) was 50 µg/mL (≈ 157 µM) and the MIC (Enterococcus faecalis) was 50 µg/mL (≈ 157 µM). It also gave an MIC (Nakaseomyces glabratus; ATCC 32554, 48 h) of 25 µg/mL (≈ 78.3 µM), an IC50 (HeLa) of 68.2 µM and an MIC (Enterobacter cloacae; ATCC 13047, 24 h) of 50 µg/mL (≈ 157 µM). It also gave an IC50 (MCF7 [3]) of 32.6 µM and an MIC (Escherichia coli) of 25 µg/mL (≈ 78.3 µM).
Compound NYSTATIN has an MIC (Candida tropicalis) of 4 µg/mL, an MIC (Pichia kudriavzevii) of 0.5 µg/mL and an MIC (Candida albicans) of 1 µg/mL. For the same compound, the MIC (Nakaseomyces glabratus) was 2 µg/mL.
In the case of O=C(NC(=S)Nc1nc2ccccc2s1)c1ccccc1, the MIC (Candida tropicalis; ATCC 20336, 48 h) is reported as 50 µg/mL (≈ 160 µM), the MIC (Pichia kudriavzevii; ATCC 6268, 48 h) is reported as 50 µg/mL (≈ 160 µM) and the MIC (Candida albicans; ATCC 90028, 48 h) is reported as 50 µg/mL (≈ 160 µM). It also gave an MIC (Nakaseomyces glabratus; ATCC 32554, 48 h) of 25 µg/mL (≈ 79.8 µM), an IC50 (HeLa) of 57.5 µM and an IC50 (MCF7 [3]) of 37.3 µM.
In the case of O=C(NC(=S)Nc1nc2cc(Br)ccc2s1)c1cccs1, the MIC (Pseudomonas aeruginosa; ATCC 27853, 24 h) is reported as 25 µg/mL (≈ 62.8 µM), the IC50 (MCF7 [4]) is reported as 15.7 µM and the MIC (Proteus vulgaris; ATCC 13315, 24 h) is reported as 50 µg/mL (≈ 126 µM). For the same compound, the IC50 (HeLa) was 46.5 µM, the IC50 (MCF7 [5]) was 12.1 µM and the MIC (Enterobacter cloacae; ATCC 13047, 24 h) was 50 µg/mL (≈ 126 µM). The IC50 (MCF7 [3]) was 24.2 µM and the MIC (Escherichia coli) was 25 µg/mL (≈ 62.8 µM).
Nc1ccc2sc(NC(=S)NC(=O)c3cccs3)nc2c1 showed an MIC (Candida tropicalis; ATCC 20336, 48 h) of 25 µg/mL (≈ 74.7 µM), an MIC (Pichia kudriavzevii; ATCC 6268, 48 h) of 25 µg/mL (≈ 74.7 µM) and an MIC (Pseudomonas aeruginosa; ATCC 27853, 24 h) of 50 µg/mL (≈ 149 µM). It also gave an MIC (Proteus vulgaris; ATCC 13315, 24 h) of 25 µg/mL (≈ 74.7 µM), an MIC (Candida albicans; ATCC 90028, 48 h) of 25 µg/mL (≈ 74.7 µM) and an MIC (Nakaseomyces glabratus; ATCC 32554, 48 h) of 20 µg/mL (≈ 59.8 µM). The IC50 (HeLa) was 56.1 µM, the MIC (Enterobacter cloacae; ATCC 13047, 24 h) was 50 µg/mL (≈ 149 µM) and the IC50 (MCF7 [3]) was 28.4 µM. It also gave an MIC (Escherichia coli) of 20 µg/mL (≈ 59.8 µM).
With O=C(NC(=S)Nc1nc2cc([N+](=O)[O-])ccc2s1)c1ccc([N+](=O)[O-])cc1 the MIC (Candida tropicalis; ATCC 20336, 48 h) was 25 µg/mL (≈ 62 µM), the MIC (Staphylococcus aureus) was 50 µg/mL (≈ 124 µM) and the MIC [1] was 50 µg/mL (≈ 124 µM). The MIC (Pichia kudriavzevii; ATCC 6268, 48 h) was 25 µg/mL (≈ 62 µM), the MIC [2] was 25 µg/mL (≈ 62 µM) and the MIC (Pseudomonas aeruginosa; ATCC 27853, 24 h) was 50 µg/mL (≈ 124 µM). For the same compound, the MIC (Proteus vulgaris; ATCC 13315, 24 h) was 25 µg/mL (≈ 62 µM), the MIC (Candida albicans; ATCC 90028, 48 h) was 25 µg/mL (≈ 62 µM) and the MIC (Enterococcus faecalis) was 50 µg/mL (≈ 124 µM). For the same compound, the MIC (Nakaseomyces glabratus; ATCC 32554, 48 h) was 25 µg/mL (≈ 62 µM), the IC50 (HeLa) was 68.5 µM and the MIC (Enterobacter cloacae; ATCC 13047, 24 h) was 25 µg/mL (≈ 62 µM). For the same compound, the IC50 (MCF7 [3]) was 35.2 µM and the MIC (Escherichia coli) was 50 µg/mL (≈ 124 µM).
Work on NCC[C@H](O)C(=O)N[C@@H]1C[C@H](N)[C@@H](O[C@H]2O[C@H](CN)[C@@H](O)[C@H](O)[C@H]2O)[C@H](O)[C@H]1O[C@H]1O[C@H](CO)[C@@H](O)[C@H](N)[C@H]1O [AMIKACIN] yielded an MIC (Staphylococcus aureus) of 2 µg/mL (≈ 3.42 µM), an MIC [1] of 2 µg/mL (≈ 3.42 µM) and an MIC [2] of 0.5 µg/mL (≈ 0.854 µM). The MIC (Enterococcus faecalis) was 4 µg/mL (≈ 6.83 µM).
In the case of CCCC(=O)NC(=S)Nc1nc2cc([N+](=O)[O-])ccc2s1, the MIC (Candida tropicalis; ATCC 20336, 48 h) is reported as 50 µg/mL (≈ 154 µM), the MIC (Staphylococcus aureus) is reported as 50 µg/mL (≈ 154 µM) and the MIC (Pichia kudriavzevii; ATCC 6268, 48 h) is reported as 25 µg/mL (≈ 77.1 µM). It also gave an MIC [2] of 50 µg/mL (≈ 154 µM), an MIC (Pseudomonas aeruginosa; ATCC 27853, 24 h) of 20 µg/mL (≈ 61.7 µM) and an MIC (Proteus vulgaris; ATCC 13315, 24 h) of 20 µg/mL (≈ 61.7 µM). The MIC (Candida albicans; ATCC 90028, 48 h) was 20 µg/mL (≈ 61.7 µM), the MIC (Enterococcus faecalis) was 50 µg/mL (≈ 154 µM) and the MIC (Nakaseomyces glabratus; ATCC 32554, 48 h) was 25 µg/mL (≈ 77.1 µM). For the same compound, the MIC (Enterobacter cloacae; ATCC 13047, 24 h) was 20 µg/mL (≈ 61.7 µM) and the IC50 (MCF7 [3]) was > 100 µM.
GENTAMICIN was tested, and the MIC (Pseudomonas aeruginosa) was 1 µg/mL, the MIC (Proteus vulgaris) was 2 µg/mL and the MIC (Enterobacter cloacae) was 2 µg/mL.
In the case of CCCC(=O)NC(=S)Nc1nc2cc(N)ccc2s1, the MIC (Candida tropicalis; ATCC 20336, 48 h) is reported as 50 µg/mL (≈ 170 µM), the MIC (Staphylococcus aureus) is reported as 50 µg/mL (≈ 170 µM) and the MIC (Pichia kudriavzevii; ATCC 6268, 48 h) is reported as 50 µg/mL (≈ 170 µM). The MIC [2] was 50 µg/mL (≈ 170 µM), the MIC (Candida albicans; ATCC 90028, 48 h) was 20 µg/mL (≈ 67.9 µM) and the MIC (Enterococcus faecalis) was 50 µg/mL (≈ 170 µM). The MIC (Nakaseomyces glabratus; ATCC 32554, 48 h) was 50 µg/mL (≈ 170 µM) and the IC50 (MCF7 [3]) was 44.7 µM.
O=C(NC(=S)Nc1nc2cc(Br)ccc2s1)c1ccccc1 showed an MIC (Candida tropicalis; ATCC 20336, 48 h) of 50 µg/mL (≈ 127 µM), an MIC (Staphylococcus aureus) of 50 µg/mL (≈ 127 µM) and an MIC [1] of 50 µg/mL (≈ 127 µM). The MIC (Pichia kudriavzevii; ATCC 6268, 48 h) was 50 µg/mL (≈ 127 µM), the MIC [2] was 50 µg/mL (≈ 127 µM) and the MIC (Candida albicans; ATCC 90028, 48 h) was 25 µg/mL (≈ 63.7 µM). For the same compound, the MIC (Enterococcus faecalis) was 50 µg/mL (≈ 127 µM), the MIC (Nakaseomyces glabratus; ATCC 32554, 48 h) was 25 µg/mL (≈ 63.7 µM) and the IC50 (HeLa) was 64.6 µM. It also gave an IC50 (MCF7 [3]) of 32.1 µM.
